Measurements from the EternaBench riboswitch data.

Test system: MS2 coat protein
Assay: apparent Kd, MS2 coat protein; higher = weaker binding; RNA-MaP array; FMN 200 µM where present
Procedure, shortened: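 The titrant was SNAP-549-labelled MS2 coat protein, run from 0.7 or 1.5 nM in doubling steps to 3 µM. It was applied to designs transcribed by stalled E. coli RNA polymerase on Illumina sequencing-chip clusters, without ligand first and then with constant ligand, in 100 mM Tris-HCl pH 7.5, 80 mM KCl, 4 mM MgCl2, BSA, DTT, yeast tRNA and Tween-20. The apparent Kd is the median of filtered per-cluster binding-curve fits, with green signal normalised to red-channel RNA signal and control-cluster median Fmax.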

[1] = designed as: OFF switch for flavin mononucleotide, no ligand
[2] = ligand present: flavin mononucleotide, designed as: OFF switch for flavin mononucleotide
[3] = designed as: ON switch for flavin mononucleotide, no ligand
[4] = ligand present: flavin mononucleotide, designed as: ON switch for flavin mononucleotide

Sequence	apparent Kd [1]	apparent Kd [2]	apparent Kd [3]	apparent Kd [4]
AUAUGCCAUGUAAGGAUAUACUGGAGCAUAAGCUCGUAGAAGGUACAUGAGGAUCACCCAUGUGGACCCGACAC	29.9 nM	34.9 nM	–	–
AUAUUGUGAGGAUAUGAACUUUGUAUCGAAAGAUACUAAGUUCAGAAGGCACAUGAGGAUCACCCAUGUUUCUC	82.2 nM	1130 nM	–	–
AUAUUUAUAUAUUUGGCAAGAAUCAGAAGGCGUUACAUGAGGAUCACCCAUGUUUUGUAUAGUAACGAGGAUAUGAUAUGGAAA	18.8 nM	14.2 nM	–	–
AUCAGCACGUGAGGAUAUGCGUCACUGCGAAAGCAGUACGGUAAGAUCACAUGAGGAUCACCCAUGUAGAAGGCACGAGCUGAU	16.6 nM	38.1 nM	–	–
AUCAGCUAGUCAGGAUAUACGUCACUGCGUCAGCAGUGUGGUAAGAUCACAUGAGGAUCACCCAUGUAGAAGGGACGAGCUGAU	14.2 nM	295 nM	–	–
AUCAGCUCGUCAGGAUAUACAUCACUGCUUCGGCAGUGUAUCUUAACAACAUGAGGAUCACCCAUGUAGAAGGGACGAGCUGAU	17.6 nM	24.5 nM	–	–
AUCAGCUCGUCAGGAUAUACGGCACUGCGUCAGCAGUGUGGUAAGAUCACAUGAGGAUCACCCAUGUAGAAGGGACGAGCUGAU	8.06 nM	84.6 nM	–	–
AUCAGCUCGUCAGGAUAUACGUCACUCCGUCAGCAGUGUGGUAAGAUCACAUGAGGAUCACCCAUGUAGAAGGGACGAGCUGAU	29.5 nM	253 nM	–	–
AUCAGCUCGUCAGGAUAUACGUCACUGCGUCAGCAGUGUGGUAAGAUCACAUGAGGAUCACCCAUGUAGAAGGGACGAGCUCAU	13.9 nM	322 nM	–	–
AUCAGCUCGUCAGGAUAUACGUCACUGCGUCAGCAGUGUGGUAAGAUCACAUGAGGAUCACCCAUGUAGAAGGGACGAGGUGAU	14.9 nM	265 nM	–	–
AUCAGCUCGUCAGGAUAUACGUCACUGCGUCAGCAGUGUGGUAAGAUCACAUGAGGAUCACCCAUGUAGAAGGGACUAGCUGAU	14.8 nM	294 nM	–	–
AUCAGCUCGUCAGGAUAUACGUCACUGCGUCAGCAGUGUGGUAAGGUCACAUGAGGAUCACCCAUGUAGAAGGGACGAGCUGAU	9.4 nM	117 nM	–	–
AUCAGCUCGUCAGGAUAUACGUCACUGCGUCAGCAGUGUGGUAAUAUCACAUGAGGAUCACCCAUGUAGAAGGGACGAGCUGAU	5.27 nM	6.28 nM	–	–
AUCAGCUCGUCAGGAUAUACGUCACUGCUUCGGCAGUGUGGUAAGAUCACAUGAGGAUCACCCAUGUAGAAGGGACGAGCUGAG	13.2 nM	260 nM	–	–
AUCAGCUCGUCAGGAUAUAUGUCACUGCGUCAGCAGUGUGGUAAGAUCACAUGAGGAUCACCCAUGUAGAAGGGACGAGCUGAU	30.7 nM	78.8 nM	–	–
AUCAGCUUGUCAGGAUAUGCGUGUCAACGAAAGUAGACAAUCUUAAUAACAUGAGGAUCACCCAUGUAGAAGGGACGAGCUGAU	18.2 nM	20.3 nM	–	–
AUCAUGUGAGGAUAUGUGAUCAACCUUCUAUAUAGAUGAUGACAGAAGGCACAUGAGGAUCACCCAUGUAGAUC	90.7 nM	21.8 nM	–	–
AUCCUACAUGAGGAUCACCCAUGUGACGCCUCGAUAGGAUAUGCGUGUGCCUUGGCGCAUGCAGAAGGAUUGUUGC	–	–	149 nM	195 nM
AUCGGCCCGUAGAAGGGUGACAUGAGGAUCACCCAUGUGCCGCGUGCAUUUAUGCCUCCGCGGCCACAGGAUAUACGGAGUUGA	–	–	61 nM	50 nM
AUCUCAGGACGAGGAUAUCAAUACAUGAGGAUCACCCAUGUAUUACUACUGUGAUCCUUCAAGGCUGAGAAGGCGUCCCAAAUG	20.7 nM	37.8 nM	–	–
AUCUUGUAAGGAUAUCUUACAAGUGACUUCGGUCACAGUUAAGAGAAGGUACAUGAGGAUCACCCAUGUAUAAC	26.4 nM	23 nM	–	–
AUCUUGUCAGGAUAUCGUACAAUAUGGAAAACAUAGAGGUACGAGAAGGGACAUGAGGAUCACCCAUGUAAAAC	40.2 nM	84.5 nM	–	–
AUGAGGUCAGGAUAUGCAUGGCGGGACUUGCGUCGUGGCGUGCAGAAGGGACAUGAGGAUCACCCAUGUGGAGA	104 nM	325 nM	–	–
AUGAGGUCAGGAUAUGCAUGGCGGGACUUGCGUCGUGGCGUGGAGAAGGGACAUGAGGAUCACCCAUGUGGAGA	84.6 nM	76.1 nM	–	–
AUGAGGUUAGGAUAUACAUGAGGAUCACCCAUGUUGGAGAAGGAAAUGUAAGUAGCGAGUAGAAGGAACGGAGC	47 nM	43.4 nM	–	–
AUGCCUUAUGUAGGAUAUGCAUAGAGUUGCUAUGCAGAAGGACAUGAGGAUCACCCAUGUAUGUAUACCAUACAUAUCUGGCAU	35.6 nM	316 nM	–	–
AUGCUAGUGUGAGGAUAUCAACAUGAGGAUCACCCAUGUUGGAAGUACACGACAUGCGGUACAGGUGAGAAGGUACAUUAGCAU	27.4 nM	53.2 nM	–	–
AUGGACGUCGUAGGAUAUGUAGGAUUCUCGUACAUGAGGAUCACCCAUGUUGACGUCAAGGUCGGACAGAAGGGCGGUGUCUAU	–	–	584 nM	65.4 nM

Sequence	apparent Kd [1]	apparent Kd [2]	apparent Kd [3]	apparent Kd [4]
AUGGAUAUCACAGGAUAUGCUAUGGAUACCAUAGCAGAAGGGUGAUCCAUCCUAUGGCUGCACAUGAGGAUCACCCAUGUGUCC	–	–	107 nM	11.1 nM
AUGGAUAUCACAGGAUAUGCUAUGGAUACCAUAGCAGAAGGGUGAUCCAUCCUAUGUGAGCACAUGAGGAUCACCCAUGUGUCC	–	–	123 nM	23.1 nM
AUGGUUCACUCAGGAUAUGUAUCACCUCGUUACCAACAUGAGGAUCACCCAUGUCCGUGGCUCGGACAGAAGGGAGAAGAACCG	–	–	581 nM	232 nM
AUGGUUGUCGUAGGAUAUGUAGGAUAUUCCUACAUGAGGAUCACCCAUGUUCGCAUGGAAGAAGGACGGAAGGACGAUGACCAU	–	–	194 nM	132 nM
AUGUACCGGUGAGGAUAUUUUUAAUAGAGCUUUAUGAUAUACAUGAGGAUCACCCAUGUUACUUUAAAGAAGGCAUCGGAUUAA	19 nM	14 nM	–	–
AUGUAGGUAGGAUAUGCAUAGAUAUACAUUCAUGUGGAUUUACAUGAGGAUCACCCAUGUAGAAGGACCUAAAA	34.1 nM	107 nM	–	–
AUGUAUCGCCUCGAGGAUAUCCUGUCAUGCACAUGAGGAUCACCCAUGUAAGAGCGAGUUUAAUGGGAGAAGGCGAGUUCUCGGU	–	–	111 nM	35 nM
AUGUGCCUAGGAUAUACAUGAGGAUCACCCAUGUUAACACUGCAAUCAAGUUAAUAUUGUAGAAGGAGGUGUAA	27.6 nM	27.5 nM	–	–
AUGUUACAUGAGGAUCACCCAUGUGAGGAUAUGUGUAUCCCUAAAAAAGUGUGGGACCAUAGAAGGUACUUGGA	59.2 nM	58.6 nM	–	–
AUGUUGAGCAGUGUAUUAAGAUCACAUGAGGAUCACCCAUGUAGAAGGUAUGAGCUGAUCGCUCAUAAGGAUAUACAUCACUGC	69.9 nM	119 nM	–	–
AUUAAAACAUAGGAUAUCGAAUUUAUUAUUUAACGAGAAGGAUGAACAUGAGGAUCACCCAUGUGGUAUCAUGG	149 nM	308 nM	–	–
AUUAAUUUGUAGAAGGACGACUAUUAAUAUUUCGUAGGAUAUACUAUUUACAUGAGGAUCACCCAUGUUUAAAUGGAACAAUGU	8.1 nM	11.8 nM	–	–
AUUAUGACCGAGUUAAGCUUCAAAACAUGAGGAUCACCCAUGUAGGAUAUCAGCACGAUAAGUGCUGAGAAGGACAUCUCGGUC	13.5 nM	15.5 nM	–	–
AUUAUGUUAGGAUAUGCUUAUGGUGGAUAGUCCAGUGUGGUGCAGAAGGGACAUGAGGAUCACCCAUGUGCUGA	53.8 nM	60.6 nM	–	–
AUUAUUAAAGUGAGGAUAUCUAGAGCUUCGGCUCUAGAGAAGGCACAUGAGGAUCACCCAUGUCUCAAUUAUUA	18.5 nM	59.4 nM	–	–
AUUCUUGGGCAAGGAUAUCCUGUGCGGUUCCGGCUCGUGUCUGUCACAUGAGGAUCACCCAUGUGGGAGAAGGUGCCUGCGGUC	6.86 nM	7.2 nM	–	–
AUUGUAGGAGGAUAUACAUGAGGAUCACCCAUGUCGUCCCAGGAGGACACCUUCCCAUGUAGAAGGCCUGGGAC	31.4 nM	19.3 nM	–	–
AUUGUAUGGAAAGGAUAUAGAAUAUUAUUUUAACAUGAGGAUCACCCAUGUAACCUUAUGUGUAGCUAGAAGGUUCGUUUGUUA	88.2 nM	97.8 nM	–	–
AUUGUGUGAGGAUAUUAGUAGUAAAUGAAUAAAAUUAUUACUGAGAAGGCACAUGAGGAUCACCCAUGUUCCUU	19.1 nM	138 nM	–	–
AUUGUGUGAGGAUAUUAGUAGUAGAUGAAUGGAGUUGUGGCUGAGAAGGCACAUGAGGAUCACCCAUGUUCCUU	22.3 nM	25.9 nM	–	–
AUUGUUAAGGUAGGAUAUAGUAAAAUGAUUUAGUUAGAAGGAUCUCACAUGAGGAUCACCCAUGUAAGAGGAUCACCCAUGUAU	11.1 nM	9.45 nM	–	–
AUUUAAAUGUCAGGAUAUGUCGGUAUAUACUCGGUAGAAGGGAUAAUUAUACUCAAGUACAUGAGGAUCACCCAUGUUAAAUCA	–	–	21.1 nM	14 nM
AUUUAAUUUAAUAAGAUCACAUGAGGAUCACCCAUGUAUAUAUAGGAUAUCAGCUCGAUUAGAGCUGAGAAGGAUAUAUACUAU	383 nM	322 nM	–	–
AUUUAAUUUAAUAAGAUCACAUGAGGAUCACCCAUGUUAUAAUAGGAUAUCAGCUCGUGUAGAGCUGAGAAGGAUUAUAACAUG	66.3 nM	35.1 nM	–	–
AUUUAUGGCCAGAAGGACAUGAGGAUCACCCAUGUAGGAUAUGGACGAUUUUGCUCGACGGUUUGUUAAGGAAGCACCGGUGGU	–	–	12.4 nM	6.52 nM
AUUUAUGUCAUAGGAUAUAUAAAUAAAUUUAUAACAUGAGGAUCACCCAUGUACUUUGGUAUGAGGUAGAAGGAUGAUAAGAAU	–	–	49.6 nM	31.9 nM
AUUUAUUAGUAAGGAUAUACUAGCGAUUUGCUUGUAGAAGGUACAGUCUUAUGUAUAACAUGUUAACAUGAGGAUCACCCAUGU	–	–	44.4 nM	27.5 nM
